Test results published in ChEMBL document CHEMBL2321812 (J Med Chem, 2013).
Activity calls are given as the source filed them. No cut-off for these calls is given here.

Columns and labels:
[1] = Half life in human liver microsomes; assay type: ADME, Microsome
[2] = target: T1, Tankyrase 1/2 (Homo sapiens, UniProt Q9H2K2+O95271); test: Inhibition of TNKS1/2 in HEK293 cells assessed as inhibition of Wnt/beta-catenin pathway after 24 hrs by luciferase reporter gene assay; assay type: cell-based
T1 sequence (Q9H2K2 whole entry): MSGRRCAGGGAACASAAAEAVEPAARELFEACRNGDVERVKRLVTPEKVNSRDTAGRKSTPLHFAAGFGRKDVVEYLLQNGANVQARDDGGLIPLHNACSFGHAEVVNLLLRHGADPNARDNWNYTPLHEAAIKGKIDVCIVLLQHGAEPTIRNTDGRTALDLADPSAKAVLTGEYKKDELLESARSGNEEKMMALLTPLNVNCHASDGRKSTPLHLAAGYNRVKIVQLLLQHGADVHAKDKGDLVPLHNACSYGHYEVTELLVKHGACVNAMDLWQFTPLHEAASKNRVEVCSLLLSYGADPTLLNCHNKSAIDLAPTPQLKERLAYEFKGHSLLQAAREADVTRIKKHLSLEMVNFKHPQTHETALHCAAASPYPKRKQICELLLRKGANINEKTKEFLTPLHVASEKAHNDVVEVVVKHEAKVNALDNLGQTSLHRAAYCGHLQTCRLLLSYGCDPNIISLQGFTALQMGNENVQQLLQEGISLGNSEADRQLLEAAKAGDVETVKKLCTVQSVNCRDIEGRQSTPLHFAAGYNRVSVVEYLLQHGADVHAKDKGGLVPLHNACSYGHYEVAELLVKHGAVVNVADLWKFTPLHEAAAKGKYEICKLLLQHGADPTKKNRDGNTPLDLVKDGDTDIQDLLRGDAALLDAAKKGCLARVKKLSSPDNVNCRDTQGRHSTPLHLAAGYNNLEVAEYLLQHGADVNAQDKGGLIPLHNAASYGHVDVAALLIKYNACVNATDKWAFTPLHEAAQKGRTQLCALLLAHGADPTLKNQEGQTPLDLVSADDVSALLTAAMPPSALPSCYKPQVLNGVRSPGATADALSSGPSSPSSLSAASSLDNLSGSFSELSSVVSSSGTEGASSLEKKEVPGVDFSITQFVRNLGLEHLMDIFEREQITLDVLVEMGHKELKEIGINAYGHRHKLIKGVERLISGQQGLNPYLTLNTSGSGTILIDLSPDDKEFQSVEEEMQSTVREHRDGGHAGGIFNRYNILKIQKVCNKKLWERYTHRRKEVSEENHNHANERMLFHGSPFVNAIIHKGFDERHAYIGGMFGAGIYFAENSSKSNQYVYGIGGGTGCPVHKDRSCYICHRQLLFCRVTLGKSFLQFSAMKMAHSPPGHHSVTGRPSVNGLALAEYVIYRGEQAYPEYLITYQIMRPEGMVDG
T1 sequence (O95271 whole entry): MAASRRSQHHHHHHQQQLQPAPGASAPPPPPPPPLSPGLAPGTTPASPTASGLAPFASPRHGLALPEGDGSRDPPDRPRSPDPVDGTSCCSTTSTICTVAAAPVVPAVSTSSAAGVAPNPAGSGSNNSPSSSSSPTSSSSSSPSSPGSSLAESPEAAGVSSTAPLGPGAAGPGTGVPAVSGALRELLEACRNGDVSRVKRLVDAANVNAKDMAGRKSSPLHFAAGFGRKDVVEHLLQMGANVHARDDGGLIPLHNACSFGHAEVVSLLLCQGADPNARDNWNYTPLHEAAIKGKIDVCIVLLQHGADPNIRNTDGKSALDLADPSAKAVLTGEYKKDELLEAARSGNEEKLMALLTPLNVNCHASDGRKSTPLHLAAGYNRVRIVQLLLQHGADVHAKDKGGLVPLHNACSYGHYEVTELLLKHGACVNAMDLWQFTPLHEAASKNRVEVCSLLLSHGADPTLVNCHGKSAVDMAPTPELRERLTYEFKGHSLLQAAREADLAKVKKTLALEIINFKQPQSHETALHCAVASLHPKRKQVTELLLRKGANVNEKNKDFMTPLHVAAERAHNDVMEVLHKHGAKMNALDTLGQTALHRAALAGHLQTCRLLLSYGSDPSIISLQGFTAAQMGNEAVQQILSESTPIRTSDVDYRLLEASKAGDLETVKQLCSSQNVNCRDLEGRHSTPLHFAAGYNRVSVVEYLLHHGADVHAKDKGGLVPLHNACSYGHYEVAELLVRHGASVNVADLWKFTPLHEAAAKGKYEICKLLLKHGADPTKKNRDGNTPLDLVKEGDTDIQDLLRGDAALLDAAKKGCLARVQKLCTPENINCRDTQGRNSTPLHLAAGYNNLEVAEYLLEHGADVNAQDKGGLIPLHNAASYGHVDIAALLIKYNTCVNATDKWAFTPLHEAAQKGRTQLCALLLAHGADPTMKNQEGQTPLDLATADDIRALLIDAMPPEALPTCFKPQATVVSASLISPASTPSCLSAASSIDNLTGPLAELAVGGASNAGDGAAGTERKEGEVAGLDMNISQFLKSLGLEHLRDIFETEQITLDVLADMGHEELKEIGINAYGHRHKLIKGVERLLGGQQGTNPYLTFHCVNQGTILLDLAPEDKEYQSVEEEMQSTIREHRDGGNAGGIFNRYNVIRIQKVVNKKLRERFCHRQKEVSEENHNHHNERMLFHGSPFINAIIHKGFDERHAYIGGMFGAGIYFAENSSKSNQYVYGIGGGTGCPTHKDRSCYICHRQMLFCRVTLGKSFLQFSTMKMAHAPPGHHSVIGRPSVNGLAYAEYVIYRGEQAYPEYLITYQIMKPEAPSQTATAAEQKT

[3] = target: T2, Poly [ADP-ribose] polymerase tankyrase-2 (Homo sapiens, UniProt Q9H2K2); test: Inhibition of TNKS2 (unknown origin) by NAD+-dependent autopoly(ADP ribosyl)lation assay
T2 sequence (Q9H2K2 whole entry): T1 sequence (Q9H2K2 whole entry)

[4] = target: Tankyrase 1/2 (Homo sapiens) (UniProt Q9H2K2+O95271); test: Inhibition of TNKS1/2 in HEK293 cells assessed as inhibition of Wnt/[…] pathway at 10 uM after 24 hrs by luciferase reporter gene assay; assay type: cell-based
Summary of the method: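 ST-Luc/Ren HEK293 cells (stable SuperTOP-Flash, 7× TCF sites) were seeded at 40,000 per well on poly-L-lysine. After 24 h, cells got compound for 24 h in 50% Wnt3a-conditioned medium from L Wnt3a cells. Lysates were read for firefly and Renilla luciferase by dual-luciferase luminescence.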

Row | SMILES | half-life [1] | IC50 [2] | also measured
1 | CS(=O)(=O)c1ccc(-c2nnc(SCc3nnc(-c4ccc(Cl)cc4)o3)n2-c2ccccc2Cl)nc1 | 4 min | – | –
2 | Cc1cc2nc(CSc3nnc(-c4ccncc4)n3-c3ccccc3Cl)cc(=O)n2cc1C | 7 min | – | –
3 | COc1ccc(-n2c(OCc3nc(-c4ccc(C)cc4)no3)nnc2-c2ccncc2)cc1 | – | > 10 µM | IC50 [3]: > 10 µM
4 | Cc1ccc(-c2noc(CSc3ncc(-c4ccncc4)n3-c3ccccc3C)n2)cc1 | – | > 10 µM | –
5 | N#Cc1ccc(-c2nnc(CSc3nnc(-c4ccncc4)n3-c3ccncc3Cl)o2)cc1 | – | – | inhibition [4]: inactive
6 | Oc1cc(-c2nnc(/C=C/c3nnc(-c4ccc(F)cc4)n3-c3ccccc3Cl)o2)ccn1 | 128 min | – | –
7 | NCCCOCCCOc1cccc(-c2noc(CSc3nnc(-c4ccncc4)n3-c3ccccc3Cl)n2)c1 | – | 3.92 µM | –
8 | N#Cc1ccc(-c2nnc(CSc3nnc(-c4ccncc4)n3-c3ccccc3Cl)o2)cc1 | 2.4 min | – | –
9 | Cc1nnc(SCc2nnc(-c3ccc(Cl)cc3)o2)n1-c1ccccc1Cl | – | 4.5 µM | –

More lines, main results first:

Row | half-life [1] | IC50 [2] | SMILES | also measured
10 | 7 min | – | Cc1ccc(-c2nnc(CCc3nnc(-c4ccncc4)n3-c3ccccc3Cl)o2)cc1 | –
11 | 37 min | – | COc1cc(-c2nnc(/C=C/c3nnc(-c4ccc(S(C)(=O)=O)cn4)n3-c3ccccc3Cl)o2)ccn1 | –
12 | 6.5 min | > 10 µM | COc1ccc(-n2c(NCc3nc(-c4ccc(C)cc4)no3)nnc2-c2ccncc2)cc1 | IC50 [3]: > 10 µM
13 | 3 min | 1.01 µM | COc1ccc(-n2c(SCc3nc(-c4ccc(C)cc4)no3)nnc2-c2ccncc2)cc1 | IC50 [3]: 0.46 µM
